The source of these data is the RNAGym collection of RNA variant scans (doi:10.1126/science.aae0568).

This sample holds only a part of the variants without activity.

B1: tRNA (parent)
chain: GUUCCGUUGGCGUAAUGGUAACGCGUCUCCCUCCUAAGGAGAAGACUGCGGGUUCGAGUCCCGUACGGAACG

Variants of B1 are the subject of this data set. Kind of data set: yeast fitness relative to wild type (ratio to wild type); higher = fitter; tRNA-Arg(CCU), competitive growth, 37 C, YPD. Put shortly: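 For this measurement, the tRNA-Arg(CCU) gene was varied by chemical synthesis at a 3% per-site mutation rate across 69 sites, and each variant was placed at the native genomic locus in Saccharomyces cerevisiae. The pooled strains went through a 24-hour competition in YPD at 37°C in six parallel replicates, with amplicons from start and end populations read by 100-nucleotide paired-end sequencing. Darwinian fitness relative to wild type followed from the change in each genotype's frequency. Genotypes needed ≥ 100 starting reads, and estimates < 0.5 were set to 0.5.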
Consider GUUCCGUUGGCGUGAUGGUAACGCGUCUCCGUCCUAAGGAGAAGACUGCGGGUUCGCGUCCCGUCCGGAACG [A14G C31G A57C A65C], for which the yeast fitness is ≤ 0.5.
For GUUCCGUUGGCGUGAUGGUAACGCGUGUCCCUCGUAUGGAGAAGACUGCGGGUUCGAGUCCCGUACGGAACG [A14G C27G C34G A37U], the yeast fitness was 0.61.
With GUUCCGUUGGCGUGAUGGUAACGCGUGUCCCUCCUAAGGAGAAGACUGCGGGUUCGAGUCCUGUACGGAACG [A14G C27G C62U], the yeast fitness was ≤ 0.5.
In the case of GUUCCGUUGGCGUGAUGGUAACGCGUCUCCCUCUUAAGGAGAAGACUGCGGAUUCGAGUCCCGUAUGGAUCG [A14G C34U G52A C66U A70U], the yeast fitness is ≤ 0.5.
With GUUCCGUUGGCGUGAUGGUAACGCGUCUGCCUCCUAAGGAGAAGAUUGCGGGUUCGGGUCUCGUACGGAACG [A14G C29G C46U A57G C61U] the figure was ≤ 0.5; with GUUCCGUUGGCGUGAUGGUAACGCGUCUGCCUCCUAGGGAGAAGACUGCGGGUUCGAGUCCCGUAGGGAACG [A14G C29G A37G C66G], ≤ 0.5; with GUUCCGUUGGCGUGAUGGUAACGCGUCUCCAUCCUAAGGAGAGGACUGCGGGUUCGAGUCCCGUACGGAACG [A14G C31A A43G], 0.679.
Next, GUUCCGUUGGCGUGAUGGUAACGCGUCUCCCUCCUAAGGAGAAGACUGGGGGUUCGAGUCCCGUACGGUACG [A14G C49G A69U]: 0.566; GUUCCGUUGGCGUGAUGGUAACGCGUCUCUCUCCUAAGGAGAAGUCUGCGGGUUCGAGUCCCGUACGGAACG [A14G C30U A45U]: 0.675.
With GUUCCGUUGGCGUGAUGGUAACGCGUCUCCCUCGUAAGGAGAAGUCUGCGGGUUCGAGUCCCGUACGGAACG [A14G C34G A45U] the figure was ≤ 0.5.
Regarding GUUCCGUUGGCGUGAUGGUAACGCGUCUACCUCCUAAGGAGAAGACUGCGGGUUCGAGUCCUGUACGGAACG [A14G C29A C62U], the yeast fitness was ≤ 0.5.
For the variant GUUCCGUUGGCGUGAUCGUAACGCGUCUCCCUCCUAAGAAGAAGACUGCGGGUUCGAGUCCCGUACGGCACG [A14G G17C G39A A69C], the yeast fitness is ≤ 0.5.
With GUUCCGUUGGCGUGAUGGUAACGCGUGUCUGUCCUAAGGAGAAGACUGCGGGUUCGAGUCCCGUACGGAACG [A14G C27G C30U C31G] the figure was 0.76; with GUUCCGUUGGCGUGAUGGUAACGCGUCUCCCUCCUAAGGAGAAGACUGCGGGUUCGAGUCUCGUACGGAACG [A14G C61U], 0.934; with GUUCCGUUGGCGUGAUGGUAACGCGUGUCCCUCCUAAGGAGAAGACUGCGGGUUCGAGUCCCGUUCGUAACG [A14G C27G A65U G68U], ≤ 0.5.
GUUCCGUUGGCGUGAUGGUAACGCGUCUCUCUCCUAAGGAGAAGAAUGCGGGUUCGAGUCCCGUACGGAACG [A14G C30U C46A]: the yeast fitness is 0.763.
Take GUUCCGUUGGCGUGAUGGUAACGCGUUUCCCUCCUAAGGAGAAGACAGCGGGUUCGAGUCCUGUAUGGAACG [A14G C27U U47A C62U C66U]: the yeast fitness is ≤ 0.5.
For the variant GUUCCGUUGGCGUGAUGGUAACGCGUCUCCGUCCUAAGGAGAUGAGUGCGGGUUCGAGUCCCGUACGGAUCG [A14G C31G A43U C46G A70U], the yeast fitness is ≤ 0.5.
Take GUUCCGUUGGCGUGAUGGUAACGCGUCUUCCUCCUAAGAAGAAGACUGCGGGUUCGAGUCCCGUACGGAACG [A14G C29U G39A]: the yeast fitness came out at 0.574.
On to GUUCCGUUGGCGUGAUGGUAACGCGUCUCACUCAUAAGGAGACGACUGCGGGUUCGAGUCCCGUACGGAACG [A14G C30A C34A A43C], for which the yeast fitness was ≤ 0.5.
For the variant GUUCCGUUGGCGUGAUGGUAACGCGUCUCCUUCUUAAAGAGAAGAUUGCGGGUUCGAGUCCCGUACGGAACG [A14G C31U C34U G38A C46U], the yeast fitness is ≤ 0.5.
Turning to GUUCCGUUGGCGUGAUGGUAACGCGUCUGCCUCCUAGGGAGAAGAUUGCGGGUUCGAGUCCCGUAGGGAACG [A14G C29G A37G C46U C66G], the yeast fitness was ≤ 0.5.
Next, GUUCCGUUGGCGUGAUGGUAACGCGUCUCCCUCGUAAGGAGACGACUGCGGGUUCGAGUCCAGUAAGGAACG [A14G C34G A43C C62A C66A]: ≤ 0.5; GUUCCGUUGGCGUGAUGGUAACGCGUCUCCCUCGUAAGGAGAAGACUGCGGGUUCGAGUCCCGUUAGGAACG [A14G C34G A65U C66A]: ≤ 0.5; GUUCCGUUGGCGUGAUGGUAACGCGUCUCCCUCCUAAGGAGAAGAAUGCGGGUUCGAGUCCCGUACGGAACG [A14G C46A]: 0.873.
Regarding GUUCCGUUGGCGUGAUGGUAACGCGUCUCCCUCCUAAGGAGAAGACUGCGGGUUCGAGUCCCGUAAGGAACG [A14G C66A], the yeast fitness was 0.656.
In the case of GUUCCGUUGGCGUGAUGGUAACGCGUCUCCCUCCUAAGGAGAAGACUGCGGGUUCGAGUCCCGUAUGGAACG [A14G C66U], the yeast fitness was 0.891.
Turning to GUUCCGUUGGCGUGAUGGUAACGCGUCUCCCUCGUAAGGAGACGACUGCGGGUUCGAGUCCUGUACGGAACG [A14G C34G A43C C62U], the yeast fitness is ≤ 0.5.
With GUUCCGUUGGCGUGAUGGUAACGCGUCUCCAUCCUAAGGAGAACACUGCGGGUUCGAGUGCCGUACGGAACG [A14G C31A G44C C60G] the figure was ≤ 0.5.
Next, GUUCCGUUGGCGUGAUGGUAACGCGUCUCCCUCCUAAGGAGAAGACUGAGGGUUCGAGUCCCGUACGGAACG [A14G C49A]: 0.694; GUUCCGUUGGCGUGAUGGUAACGCGUCUCCUUCCUAAGGAGAAGACUGCGGGUUCGAGUCCCGUACGCAACG [A14G C31U G68C]: ≤ 0.5.
As for GUUCCGUUGGCGUGAUGGUAACGCGUCUCACUCCUAAGGAGAAGACUGCGGGUUCGAGUCCCGUACGGAACG [A14G C30A], the yeast fitness worked out at 0.861.
With GUUCCGUUGGCGUGAUGGUAACGCGUCUCGCUCCUAAGGAGAAGACUGCGGGUUCGAGUCCCGUACGGAACG [A14G C30G] the figure was 0.591; with GUUCCGUUGGCGUGAUGGUAACGCGUCUCCCUCCUAAGGAGAAGAUUGCCGGUUUGUGUCCGGUACGGAUCG [A14G C46U G50C C55U A57U C62G A70U], 0.54; with GUUCCGUUGGCGUGAUCGUAACGCGUCUCCCUCCUCAGGAGAAGACUAGGAGUUCGAGUCCCGUACGGACCG [A14G G17C A36C G48A C49G G51A A70C], ≤ 0.5.
With GUUCCGUUGGCGUGAUGGUAACGCGUCUCCCUCCUAAGGAGAAGACUGCGGGUUGGAGUCCCGUACGGAACG [A14G C55G] the figure was 0.583.
Take GUUCCGUUGGCGUGAUGGUAACGCGUAUCCCUCCUAAGGAGAAGUCUGCGGGUUCGAGUCCCGUACCGAACG [A14G C27A A45U G67C]: the yeast fitness was 0.521.
Turning to GUUCCGUUGGCGUGAUAGUAACGCGUCUCCCUCCUAAGGAGAACACUGCGGGUUCGAGUCCCGUUCGGAACG [A14G G17A G44C A65U], the yeast fitness is ≤ 0.5.
